≈ marks a conversion by molar mass, not a printed value.
Experiments:
Phosphodiesterase 3 [1] = target: T1, Phosphodiesterase 3 (Homo sapiens, UniProt Q14432+Q13370); test: Inhibition of human platelet c-AMP phosphodiesterase PDE 3
Homo sapiens [2] = species on record: Homo sapiens; test: Inhibition of ADP-induced aggregation of human platelets; format: functional
[3] = Aqueous solubility; format: physicochemical; conditions: water; read-out: S
Outline: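 Water (0.5 mL) added to 10 mg compound at room temperature, diluted up to […] unless dissolution occurred.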

Homo sapiens [4] = species on record: Homo sapiens; test: Inhibition of ADP induced aggregation of human platelets after 15 min of incubation of the drug with PRP prior to the addition of ADP; format: functional; conditions: 0.25 h
Oryctolagus cuniculus [5] = test: Inhibition of laser induced thrombus formation in microvasculature of rabbit ear chamber at a dose of 0.3 mg/kg; format: functional
Outline: (§1)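 Conscious rabbits, laser-induced microvessel thrombosis, oral dosing; 10 trials 2 h post-dose compared with 10 predose trials in same rabbit; mean thrombus area, % inhibition; at least three rabbits per compound.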

Oryctolagus cuniculus [6] = test: Inhibition of laser induced thrombus formation in microvasculature of rabbit ear chamber at a peroral dose of 0.1 mg/kg; format: functional; conditions: route oral; outline: as §1
Oryctolagus cuniculus [7] = test: Inhibition of laser induced thrombus formation in microvasculature of rabbit ear chamber at dose of 0.03 mg/kg; format: functional; outline: as §1
Oryctolagus cuniculus [8] = test: Inhibition of laser induced thrombus formation in microvasculature of rabbit ear chamber at a peroral dose of 3 mg/kg; format: functional; conditions: route oral; outline: as §1
Oryctolagus cuniculus [9] = test: Inhibition of laser induced thrombus formation in microvasculature of rabbit ear chamber at a peroral dose of 1 mg/kg; format: functional; conditions: route oral; outline: as §1
Oryctolagus cuniculus [10] = species on record: Oryctolagus cuniculus; test: Inhibition of laser induced thrombus formation in microvasculature of rabbit ear chamber; format: functional, organism-based; outline: as §1
[11] = Solubility in 0.25 N HCl solution; format: physicochemical; conditions: read-out: S
Outline: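 Solubility tested as for water, 0.5 mL solvent on 10 mg solid at room temperature with up to […] dilution, but in 0.25 N HCl solution.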

Phosphodiesterase 3 [12] = target: T1, Phosphodiesterase 3; test: Inhibition of human platelet cAMP phosphodiesterase PDE 3
Outline: (§2)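 Human platelet cAMP PDE enzyme preparation; IC50 read from plots of cAMP hydrolysis against compound concentration; mean of duplicate determinations; BMY 20844 positive control.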

Phosphodiesterase 3 [13] = target: T1, Phosphodiesterase 3; test: Inhibition of human platelet cAMP Phosphodiesterase PDE 3; outline: as §2

Structure (SMILES) | IC50 (Phosphodiesterase 3 [1]) [nM] | EC50 (Homo sapiens [2]) [nM] | solubility [3] [µg/mL] | also measured
O=C1CN2Cc3cc(OCCCC(=O)N4CCN(Cc5ccccc5)CC4)ccc3N=C2N1 | 8 | 4150 | > 5000 | –
O=C1CN2Cc3cc(OCCCC(=O)N4CCN(CC5CCCCC5)CC4)ccc3N=C2N1 | 6 | 7230 | > 5000 | –
O=C(CCCOc1ccc2[nH]c3nc(O)nc-3cc2c1)N1CCN(CC2CCCC2)CC1 | 0.5 | 1300 | > 10000 | –
O=C(CCCOc1ccc2[nH]c3nc(O)nc-3cc2c1)N1CCN(CC2CCCCO2)CC1 (stereo not given) | 0.7 | 2020 | > 10000 | –
O=C(CCCOc1ccc2[nH]c3nc(O)nc-3cc2c1)N1CCN(c2ccccn2)CC1 | 5 | 670 | > 10000 | –
CN(C(=O)C1CCN(c2ccc3[nH]c4nc(O)nc-4cc3c2)CC1)C1CCCCC1 | – | > 37000 | < 10000 | –
O=C(CCCOc1ccc2[nH]c3nc(O)nc-3cc2c1)N1CCN(CCc2ccccc2C(F)(F)F)CC1 | 0.3 | 110 | < 10000 | –
CN1CCN(C(=O)CCCOc2ccc3[nH]c4nc(O)nc-4cc3c2)CC1 | 7 | 8900 | > 20000 | –
Oc1nc2cc3cc(N4CCOCC4)ccc3[nH]c-2n1 | 20 | 250 | < 10000 | –
O=C(CCCOc1ccc2[nH]c3nc(O)nc-3cc2c1)N1CCN(CC2CCCCC2)CC1 | 0.4 | 510 | > 10000 | IC50 (Homo sapiens [4]): 100 nM
O=C(CCCOc1ccc2[nH]c3nc(O)nc-3cc2c1)N1CCN(c2ncccn2)CC1 | 7 | 1220 | > 10000 | –
O=C(CCCOc1ccc2[nH]c3nc(O)nc-3cc2c1)N1CCN(c2cccc(C(F)(F)F)c2)CC1 | 0.6 | 720 | < 10000 | –
COc1ccc(CN2CCN(C(=O)CCCOc3ccc4[nH]c5nc(O)nc-5cc4c3)CC2)cc1 | 3 | 520 | > 10000 | –
O=C(CCCOc1ccc2[nH]c3nc(O)nc-3cc2c1)N1CCN(Cc2ccccc2)CC1 | 0.7 | – | > 10000 | inhibition in vivo at 0.3 mg/kg (Oryctolagus cuniculus [5]): 64%; inhibition in vivo at 0.1 mg/kg (Oryctolagus cuniculus [6]): 50%; inhibition in vivo at 0.03 mg/kg (Oryctolagus cuniculus [7]): 41%
O=C(CCCCOc1ccc2[nH]c3nc(O)nc-3cc2c1)N1CCN(Cc2ccccc2)CC1 | 0.08 | 47 | > 10000 | –
O=C(CCCOc1ccc2[nH]c3nc(O)nc-3cc2c1)N1CCN(c2ccccc2)CC1 | 2 | 50 | < 10000 | –
Oc1nc2cc3cc(N4CCN(c5ccccc5)CC4)ccc3[nH]c-2n1 | 5000 | 8060 | < 10000 | –
O=C(CCCOc1ccc2[nH]c3nc(O)nc-3cc2c1)N1CCC(N2CCCCC2)CC1 | 5 | 11400 | > 10000 | –
O=C(CCCOc1ccc2[nH]c3nc(O)nc-3cc2c1)N1CCNCC1 | 40 | 53700 | > 10000 | –
CN(CCc1ccccn1)C(=O)CCCOc1ccc2[nH]c3nc(O)nc-3cc2c1 | 4.5 | 12400 | > 10000 | –

Structure (SMILES) | IC50 (Phosphodiesterase 3 [1]) [nM] | EC50 (Homo sapiens [2]) [nM] | solubility [3] [µg/mL] | also measured
O=C(CCCOc1ccc2[nH]c3nc(O)nc-3cc2c1)N1CCN(Cc2cccc(C(F)(F)F)c2)CC1 | 9 | 920 | 2000 (≈ 3.89 mM) | –
O=C(CCCOc1ccc2[nH]c3nc(O)nc-3cc2c1)N1CCN(CCC2CCCCC2)CC1 | 0.2 | 54 | < 10000 | –
O=C(CCCOc1ccc2[nH]c3nc(O)nc-3cc2c1)NCCN1CCCCC1 | 4 | 4500 | > 20000 | –
O=C(CCCOc1ccc2[nH]c3nc(O)nc-3cc2c1)N1CCN(Cc2ccsc2)CC1 | 0.7 | 380 | > 10000 | –
CCC(CC)CN1CCN(C(=O)CCCOc2ccc3[nH]c4nc(O)nc-4cc3c2)CC1 | 1 | 430 | > 10000 | –
CN1CCCC1CCNC(=O)CCCOc1ccc2[nH]c3nc(O)nc-3cc2c1 (stereo not given) | 20 | 79800 | – | solubility [11]: > 10000 µg/mL
O=C(CCCOc1ccc2[nH]c3nc(O)nc-3cc2c1)N1CCN(C(c2ccccc2)c2ccccc2)CC1 | 3 | 62 | < 10000 | –
CC(C)CN1CCN(C(=O)CCCOc2ccc3[nH]c4nc(O)nc-4cc3c2)CC1 | 1 | 2430 | > 10000 | –
O=C(CCCOc1ccc2[nH]c3nc(O)nc-3cc2c1)N1CCN(Cc2ccc(Cl)cc2)CC1 | 2 | 170 | < 10000 | –
O=C(O)C1CCN(c2ccc3[nH]c4nc(O)nc-4cc3c2)CC1 | 20 | 30200 | < 10000 | –
O=C(CCCOc1ccc2[nH]c3nc(O)nc-3cc2c1)N1CCN(CCc2ccccc2)CC1 | 2 | 190 | < 10000 | –
O=C(CCCOc1ccc2[nH]c3nc(O)nc-3cc2c1)N1CCN(C(c2ccc(F)cc2)c2ccc(F)cc2)CC1 | 0.3 | 130 | < 10000 | –
O=C(CCCOc1ccc2[nH]c3nc(O)nc-3cc2c1)N1CCN(Cc2ccc(C(F)(F)F)cc2)CC1 | 0.4 | 2110 | < 10000 | –
Cn1c(O)nc2nc3ccc(OCCCC(=O)N4CCN(CC5CCCCC5)CC4)cc3cc21 | 80 | > 58100 | > 10000 | –
O=C(CCCOc1ccc2[nH]c3nc(O)nc-3cc2c1)NC1CCN(Cc2ccccc2)CC1 | 0.7 | 3700 | > 20000 | –
CCOC(=O)CN1CCN(C(=O)CCCOc2ccc3[nH]c4nc(O)nc-4cc3c2)CC1 | 2 | 2440 | > 10000 | –
O=C(CCCOc1ccc2[nH]c3nc(O)nc-3cc2c1)NC1CN2CCC1CC2 (stereo not given) | 40 | 12400 | > 10000 | –
O=C(c1ccccc1)N1CCN(c2ccc3[nH]c4nc(O)nc-4cc3c2)CC1 | 600 | 6820 | < 10000 | –
O=C(CCCOc1ccc2[nH]c3nc(O)nc-3cc2c1)N1CCN(CC(=O)N2CCCC2)CC1 | – | > 56500 | > 10000 | IC50 (Phosphodiesterase 3 [13]): 6 nM

Continued, in another order:

IC50 (Phosphodiesterase 3 [1]) [nM] | EC50 (Homo sapiens [2]) [nM] | solubility [3] [µg/mL] | Structure (SMILES) | also measured
700 | 3520 | < 10000 | CCOC(=O)N1CCN(c2ccc3[nH]c4nc(O)nc-4cc3c2)CC1 | –
30 | > 59100 | > 10000 | Cn1c(O)nc2nc3ccc(OCCCC(=O)N4CCN(Cc5ccccc5)CC4)cc3cc21 | –
– | 2030 | < 10000 | Oc1nc2cc3cc(N4CCCC4)ccc3[nH]c-2n1 | –
0.9 | 330 | 10000 (≈ 20.4 mM) | O=C(CCCOc1ccc2[nH]c3nc(O)nc-3cc2c1)N1CCN(Cc2ccc3c(c2)OCO3)CC1 | –
– | 900 | > 10000 | Oc1nc2cc3cc(N4CCCCC4)ccc3[nH]c-2n1 | inhibition in vivo at 3 mg/kg (Oryctolagus cuniculus [8]): 59%; inhibition in vivo at 1 mg/kg (Oryctolagus cuniculus [9]): 32%
0.7 | 380 | > 10000 | O=C(CCCOc1ccc2[nH]c3nc(O)nc-3cc2c1)N1CCN(Cc2cccs2)CC1 | –
– | 280 | < 10000 | COC(=O)C1CCN(c2ccc3[nH]c4nc(O)nc-4cc3c2)CC1 | –
0.03 | 51 | > 10000 | O=C(CCCCOc1ccc2[nH]c3nc(O)nc-3cc2c1)N1CCN(CC2CCCCC2)CC1 | IC50 (Oryctolagus cuniculus [10]): 0.03 mg/kg; inhibition in vivo at 0.1 mg/kg (Oryctolagus cuniculus [6]): > 50%
2 | 530 | > 10000 | O=C(CCCOc1ccc2[nH]c3nc(O)nc-3cc2c1)N1CCN(Cc2ccc(F)cc2)CC1 | –
0.3 | 270 | < 10000 | CC(C)(C)OC(=O)N1CCN(C(=O)CCCOc2ccc3[nH]c4nc(O)nc-4cc3c2)CC1 | –
– | 37900 | < 10000 | COc1ccc(C(=O)N2CCN(c3ccc4[nH]c5nc(O)nc-5cc4c3)CC2)cc1OC | –
0.9 | 750 | > 10000 | O=C(CCCOc1ccc2[nH]c3nc(O)nc-3cc2c1)N1CCN(C2CCCCCC2)CC1 | –
– | 1420 | > 10000 | CCN(CC)c1ccc2[nH]c3nc(O)nc-3cc2c1 | IC50 (Phosphodiesterase 3 [12]): 70 nM
0.6 | 710 | > 10000 | O=C(CCCCCOc1ccc2[nH]c3nc(O)nc-3cc2c1)N1CCN(CC2CCCCC2)CC1 | –
7 | 20800 | > 10000 | COCCN1CCN(C(=O)CCCOc2ccc3[nH]c4nc(O)nc-4cc3c2)CC1 | –
0.2 | 290 | < 10000 | O=C(CCCOc1ccc2[nH]c3nc(O)nc-3cc2c1)N1CCN(CC2CCCCCC2)CC1 | –
0.4 | 680 | < 10000 | CCCC(CCC)CN1CCN(C(=O)CCCOc2ccc3[nH]c4nc(O)nc-4cc3c2)CC1 | –

Reference: ChEMBL document CHEMBL1125486, “Inhibitors of blood platelet cAMP phosphodiesterase. 3. 1,3-Dihydro-2H-imidazo[4,5-b]quinolin-2-one derivatives with enhanced aqueous solubility” (J Med Chem, 1992)
